This is an account of results in ChEMBL document CHEMBL3992564, “Design and synthesis of novel, potent and selective hypoxanthine analogs as adenosine A1 receptor antagonists and their biological evaluation” (Bioorg Med Chem, 2017).

The source made the active and inactive calls. No cut-off for these calls is given here.

Broadly, the inhibition is the change of the read-out against control, counted positive when it falls. By IC50 is commonly meant the concentration that inhibits the measured activity by half. Read a high IC50 as lower potency.

Data set [1] deals with T1, Adenosine receptor A3 (Homo sapiens) (UniProt P0DMS8).
T1 sequence (whole entry): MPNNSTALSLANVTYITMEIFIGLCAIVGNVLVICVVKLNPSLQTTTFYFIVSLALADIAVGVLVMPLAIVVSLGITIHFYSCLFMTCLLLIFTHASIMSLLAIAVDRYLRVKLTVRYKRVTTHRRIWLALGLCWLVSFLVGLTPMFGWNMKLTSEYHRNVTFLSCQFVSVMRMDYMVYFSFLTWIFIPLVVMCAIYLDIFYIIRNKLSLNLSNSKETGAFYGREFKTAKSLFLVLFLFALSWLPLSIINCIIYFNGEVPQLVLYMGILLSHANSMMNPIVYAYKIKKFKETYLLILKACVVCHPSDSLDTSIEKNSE
In words: Displacement of [3H]HEMADO from human adenosine A3 receptor expressed in HEK293 cell membranes at 1 uM after 90 mins relative to control. In short, it runs like this:
(§1)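 Membranes from HEK-293 cells stably transfected with human receptor, pre-treated with adenosine deaminase. Radioligands: 1 nM [3H]DPCPX (A1), 1 nM [3H]ZM241385 (A2A), 1.6 nM [3H]MRS-1754 (A2B), 2 nM [3H]HEMADO (A3). Buffers: Tris pH 7.4 (A1, A2A, A3) or pH 6.5 (A2B), with ADA. Incubated 90 min at room temperature, then filtered. Nonspecific binding defined with 100 µM NECA. Ki from 8 concentrations run in triplicate.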
In general terms: Loss of bound radioactivity is the signal in a displacement assay; it reports binding, not function.

The nature of data set [2]: Drug metabolism assessed as dehydration by metabolic soft spot analysis. Format: physicochemical.
The subject of data set [3] is Rattus norvegicus. The data set is described as follows: Diuretic activity in Wistar rat at 10 to 30 mg/kg, po via gavage measured after 4 hrs. It is filed as functional, organism-based. Put shortly:
(§2)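 Male Wistar rats (250-300 g, n = 6) dosed orally at 5 mL/kg. Vehicles: DMAC 5%/NaOH/saline, or NMP 10%/PEG-400 20%/saline pH 12.0. Rats were then kept singly in metabolic cages without food or water for 4 h. Urine volume, Na+ and K+ were measured with a biochemistry analyser.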

Data set [4] can be described thus: Ratio of drug level in Wistar rat brain to plasma at 5 mg/kg, po via gavage measured at 4 hrs post dose by LC-Ms/MS analysis. The following applies: read-out: BPR. Format: ADME, organism-based. Put shortly:
(§3)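 Male Wistar rats, fasted overnight and for 2 h after dosing, given an oral solution at 5 mg/kg (0.5 mg/mL). Vehicle: NMP 10% with Labrasol 30% or PEG-400 20%, in citrate buffer […]. Blood and brain were taken at discrete time points, n = 2 per time point. Brain was homogenized 1:2 in PBS. Samples were precipitated with acetonitrile and run on LC-MS/MS; LLOQ 10 ng/mL.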

In data set [5] the test system is Rattus norvegicus. In words: Natriuretic activity in Wistar rat at 3 to 30 mg/kg, po via gavage measured after 4 hrs. Format: functional, organism-based. In short, it runs like this: as §2
Data set [6] relates to Rattus norvegicus. In words: Effect on serum Na+ level in Wistar rat at 3 to 30 mg/kg, po via gavage. It is filed as ADME, organism-based. The following applies: in vivo.
The nature of data set [7]: Ratio of drug level in Wistar rat brain to plasma at 5 mg/kg, po via gavage measured at 1 hr post dose by LC-Ms/MS analysis. Format: ADME, organism-based. As to conditions: read-out: BPR. In short, it runs like this: as §3
The target in a further data set is T2, Adenosine receptor A3 (Homo sapiens, UniProt P0DMS8).
T2 sequence (P0DMS8 whole entry): T1 sequence (whole entry)
In words: Displacement of [3H]HEMADO from human adenosine A3 receptor expressed in HEK293 cell membranes after 90 mins. In short, it runs like this:
as §1

Regarding `CCCn1c(Oc2cccnc2C)nc2nc(C3CCCC3)[nH]c2c1=O`, in data set [1], the inhibition was found to be 35%. In addition, the Drug metabolism result in data set [2] is reported as “Metabolite_Detected”.
Take `CCCn1c(Oc2ccc(F)c(F)c2)nc2nc(C3CCCC3)[nH]c2c1=O`: the result with Rattus norvegicus [3] and in the data set on Rattus norvegicus [5] was Active. For the same compound, the Kp at 4 h in data set [4] is 0.05. Further, the Activity entry in the data set with Rattus norvegicus [6] is listed as “Non-Toxic”. The Kp at 1 h in data set [7] is 0.05. The IC50 at Adenosine receptor A3 was over 10 µM.
